Published values collected from several papers.
Lines come from different studies, so protocols differ.
Effect on: metabolic stability

SMILES | system | conditions | half-life
CC(=O)c1c(C)c2cnc(Nc3ccc(N4CCNCC4)cn3)nc2n(C2CCCC2)c1=O | rat, liver microsomes | 1 µM, pH 7.4 | 90.4 min
O=c1ccc2ccc(O)cc2o1 | Sprague-Dawley rat, hepatocytes | 1 µM | 11.4 min
O=C(c1ccc(F)cc1)C1CCN(CCn2c(=O)[nH]c3ccccc3c2=O)CC1 | rat, liver microsomes | – | 17.8 min
CCOc1ccc2ccc(=O)oc2c1 | male Sprague-Dawley rat, hepatocytes | 1 µM | 13.1 min
O=c1ccc2ccc(O)cc2o1 | rat, liver microsomes | – | 2.42 min
O=C1CC[C@H](N2Cc3cc(N4CCN(CC5CCN(c6ccc([C@@H]7c8ccc(O)cc8CC[C@@H]7c7ccccc7)cc6)CC5)CC4)ccc3C2=O)C(=O)N1 | Sprague-Dawley rat, hepatocytes | 1 µM | 83 min
CCN(CC)CCNC(=O)c1c(C)[nH]c(/C=C2\C(=O)Nc3ccc(F)cc32)c1C | rat, liver microsomes | 1 µM | 77 min
CN(C)C(=O)c1cc2cnc(Nc3ccc(N4CCNCC4)cn3)nc2n1C1CCCC1 | rat, liver microsomes | 1 µM, pH 7.4 | 49.8 min
